Source: ChEMBL document CHEMBL3526002, “Tissue distribution and identification of radioactivity components at elimination phase after oral administration of [¹⁴C]CS-1036, an α-amylase inhibitor, to rats” (Drug Metab Dispos, 2013)

Tests used:
Plasma [1] = experiment: Drug level in albino F344/DuCrlCrlj rat plasma treated with [14C]CS-1036 at 10 mg/kg, po after 8 to 72 hrs by liquid scintillation counting; format: ADME, organism-based; design: dose 10 mg/kg, dosed compound name [14C]CS-1036, route oral; settings: in vivo
Intestine = experiment: Drug metabolism in po dosed rat in intestinal flora treated with [14C]CS-1036 by liquid scintillation counting; format: ADME, organism-based; design: dosed compound name [14C]CS-1036; settings: in vivo
[2] = Drug excretion in po dosed rat urine dosed as [14C]CS-1036 assessed as 1,4-dideoxy-1,4-imino-D-arabinitol (M1) level up to 24 hrs; format: ADME, organism-based; design: dosed compound name [14C]CS-1036; settings: in vivo
Plasma [3] = experiment: Drug metabolism in albino F344/DuCrlCrlj rat plasma protein treated with at 10 mg/kg, po of [14C]CS-1036 administered for 5 days by liquid scintillation counting; format: ADME, organism-based; design: dose 10 mg/kg, dosed compound name [14C]CS-1036, route oral; settings: in vivo, 120 h
Summary of the method: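 Male F344/DuCrlCrlj rats (n = 3) received oral [14C]CS-1036 at 10 mg/kg/day for 5 days at 24-h intervals, with food freely available. Plasma was taken from the abdominal aorta 24 h after the fifth dose and pooled. It was precipitated with acetonitrile, and the pellets were washed with 0.4 M TCA, 80% methanol and 30% ether/ethanol until washes were below twice background. Pellets were HCl-hydrolysed, and recovered radioactivity was counted by LSC.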

Rattus norvegicus = experiment: Half life in po dosed rat dosed and assessed as 1,4-dideoxy-1,4-imino-D-arabinitol level (M1); format: ADME, organism-based; design: dosed compound name M1; settings: in vivo
[4] = Systemic absorption of acarbose estimated from drug excretion in human urine; format: ADME; design: dosed compound name acarbose
Plasma [5] = experiment: Drug uptake in albino F344/DuCrlCrlj rat assessed as radioactivity in aspartic acid in plasma protein at 10 mg/kg, po administered for 5 days by accelerator mass spectrometry analysis; format: ADME, organism-based; design: dose 10 mg/kg, dosed compound name [14C]CS-1036, route oral; settings: in vivo, 120 h
Summary of the method: (§1)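 Rats were dosed orally with [14C]CS-1036 at 10 mg/kg/day for 5 days. Pooled plasma protein was washed and HCl-hydrolysed, then PTC-derivatized. It was separated by HPLC (40°C, gradient, UV 254 nm) and fractionated every 6 s over 0–15 min. Fraction 14C was measured by AMS after subtracting matching control-plasma fractions. Peaks were assigned by retention time against amino acid standards, and each fraction was expressed as % of injected radioactivity.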

Plasma [6] = experiment: Drug uptake in albino F344/DuCrlCrlj rat assessed as radioactivity in glutamic acid in plasma protein at 10 mg/kg, po administered for 5 days by accelerator mass spectrometry analysis; format: ADME, organism-based; design: dose 10 mg/kg, dosed compound name [14C]CS-1036, route oral; settings: in vivo, 120 h; summary of the method: as §1
[7] = Drug uptake in albino F344/DuCrlCrlj rat assessed as radioactivity in oleic acid in adipose tissue homogenates at 10 mg/kg, po administered for 4 days by LC-MS/MS spectra analysis; settings: in vivo, 96 h
[8] = Drug uptake in albino F344/DuCrlCrlj rat assessed as radioactivity in palmitic acid in adipose tissue homogenates at 10 mg/kg, po administered for 4 days by LC-MS/MS spectra analysis; settings: in vivo, 96 h

OC[C@H]1NC[C@@H](O)[C@@H]1O
Drug metabolism (Plasma [1]): metabolite_detected
Drug metabolism (Intestine): metabolite_detected
Compound recovery [2]: 5.3%
Drug metabolism (Plasma [3]): metabolite_detected
t1/2 (Rattus norvegicus): 48 min

C[C@H]1O[C@H](O[C@H]2[C@H](O)[C@@H](O)[C@@H](O[C@H]3[C@H](O)[C@@H](O)C(O)O[C@@H]3CO)O[C@@H]2CO)[C@H](O)[C@@H](O)[C@@H]1N[C@H]1C=C(CO)[C@@H](O)[C@H](O)[C@H]1O (stereo not given in full) [ACARBOSE]
Fa [4]: 1.7%

N[C@@H](CC(=O)O)C(=O)O [ASPARTIC ACID]
Compound recovery (Plasma [5]): 18.5%

N[C@@H](CCC(=O)O)C(=O)O [GLUTAMIC ACID]
Compound recovery (Plasma [6]): 36.5%

CCCCCCCC/C=C\CCCCCCCC(=O)O [OLEIC ACID]
Compound recovery [7]: Active

CCCCCCCCCCCCCCCC(=O)O [PALMITIC ACID]
Compound recovery [8]: Active
